This is a sample that favours compounds with a hit; in the whole collection about 1.1% have one here.
FAS-TE inh = FAS thioesterase (human) inhibition | recombinant FAS-TE, OMFH fluorogenic substrate, fluorescence endpoint | 360,000 compounds, 0.67% hits | inhibition, % at 15 µM | P49327;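 active = compounds whose normalised, plate-corrected inhibition of enzyme fluorescence in the single-dose primary screen is 50% or more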
Arrestin-AP2 inh = human beta-arrestin and AP2 interaction inhibition; inhibition, % at 10 µM; AID 504490; 340,000 compounds, 0.31% hits; FITC-arrestin peptide / GST-AP2 beads, flow cytometry; AP2 beta2 appendage carries R879A mutation;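 active = inhibition above a set limit, near 3 SD of compounds lacking own fluorescence, cut at about 54% in these data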
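Assay system: GST-AP2 R879A bound to glutathione beads, E. coli-expressed; Medium: PBS with 0.05% Tween 20 and 0.1% BSA; Also added: fluorescein-tagged arrestin peptide at 50 nM final; Timing: 12 min plus 1 h, RT; Measured by: flow cytometry, FL1 (488/535 nm); Evaluation: percent drop in bead-associated FITC signal.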
SENP1 inh = inhibitors of human SENP1 SUMO protease catalytic domain | Q9P0U3 | recombinant SENP1 catalytic domain, CyPet-SUMO1-YPet FRET cleavage | inhibition, % at 10 µM | 360,000 compounds, 0.21% hits | AID 624204;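 active = inhibition at least 30% at 10 µM, raw YFP signal under a set limit, fluorescence ratio 0.5 to 1.5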
Target sequence (Q9P0U3 419-644 limits assumed): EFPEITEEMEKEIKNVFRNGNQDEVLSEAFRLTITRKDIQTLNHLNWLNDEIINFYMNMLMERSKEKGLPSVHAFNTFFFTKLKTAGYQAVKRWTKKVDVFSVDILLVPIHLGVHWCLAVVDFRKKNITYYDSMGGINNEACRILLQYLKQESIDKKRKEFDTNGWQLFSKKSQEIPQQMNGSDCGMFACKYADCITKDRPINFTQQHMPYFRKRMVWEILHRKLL
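Test system: recombinant human SENP1 catalytic domain, His6-tagged / Medium: pH 8 Tris buffer with EDTA, NaCl, BME, BSA, NP40, catalase / Also added: SUMO1 FRET substrate flanked by Cypet and Ypet, 25 nM / Times: 50 min reaction at room temperature / Signal: FRET, CFP and YFP emission / Control set: no-enzyme low control and enzyme-plus-DMSO high control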
JMJD2C inh = human JMJD2C demethylase inhibition | Q9H3R0 | GST-JMJD2C(1-420) H3K9me3 demethylation, DELFIA europium | inhibition, % at 2.35 µM | 330,000 compounds, 0.069% hits | AID 2099;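 active = more than half of a compound's replicate wells show inhibition beyond 50%, single wells judged on their own value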;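 also: signal counts dimethyl H3K9 product captured on neutravidin plate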
Each line names hits and unclear results; the compound was inactive in the other large screens.

COc1cccc2cc(C(=O)NCCc3ccccc3)c(=O)oc12	none
O=[N+]([O-])c1ccccc1S(=O)(=O)N1CCN(S(=O)(=O)c2ccc3c(c2)OCCO3)CC1	FAS-TE inh 53
N#CNc1nc(O)cc(=O)[nH]1	SENP1 inh 29
CCCCn1c(=O)[nH]c(=O)c2c1nc(-c1cc(Cl)c(OC)c(OC)c1)n2C	JMJD2C inh 52
OC(COCC(F)(F)C(F)(F)C(F)(F)C(F)F)Cn1c2ccc(Cl)cc2c2cc(Cl)ccc21 (stereo not given)	FAS-TE inh 56
C[C@H](CO)N1C[C@H](C)[C@@H](CN(C)S(=O)(=O)c2cccs2)Oc2c(NC(=O)CCC(F)(F)F)cccc2C1=O	JMJD2C inh 52
O=C(NCCc1ccccc1)C1CCN(S(=O)(=O)c2cccs2)CC1	none
Cc1ccc2c(c1)c1c3n2CCCNC3CCC1 (stereo not given)	JMJD2C inh 86
COc1ccc(OCC(O)Cn2cnc(-c3ccc(Br)cc3)c2)cc1 (stereo not given)	none
O=c1cc(-c2ccc(O)cc2)oc2c(O)c(O)c(O)c(O)c12	none (no result: JMJD2C inh)
C/C(=N/Nc1nc(-c2ccccc2F)nc2ccccc12)c1ccccc1O	SENP1 inh 74
COc1cc(/C=C2\N=C3CCCCCN3C2=O)ccc1O	SENP1 inh 37
CCOC(=O)N1CCN(C(=O)c2cnn3c(C(F)F)cc(-c4ccc(C)cc4)nc23)CC1	none
CCOC(=O)C(=O)Nc1cc(C)nn1-c1nc2ccccc2[nH]1	none
Cc1c(CC(=O)NCC(C)C)c(=O)oc2cc3c(cc12)CCC(C)(C)O3	none
O=C(Oc1ccccc1Cl)c1ccccc1	none (no result: JMJD2C inh)
Cc1c(N2C(=O)/C(=C\c3ccc(N(C)C)cc3)N(C)C2=S)c(=O)n(-c2ccccc2)n1C	SENP1 inh 69
CCc1ccc(OCC(=O)O/N=C(\N)c2ccccn2)cc1	none
COc1ccc(Nc2nc(N3CCCC3)c3ccccc3n2)cc1	none
CCOc1cc(/C=C2\SC(=S)N(NC(=O)c3cccnc3)C2=O)ccc1O	SENP1 inh 50
CN1C(=S)N(c2cccnc2)C(=O)/C1=C\c1ccc(N(C)C)cc1	SENP1 inh 61
N#CC1=C(N)Oc2n[nH]c(-c3cccnc3)c2C1c1cc(F)ccc1F (stereo not given)	none
CCc1ccc(C=NC23CN4CN(CN(C4)C2)C3)s1	none
CCOC(=O)c1c(NC(=O)C2CCCO2)sc2c1CCC2 (stereo not given)	JMJD2C inh 52
CCCn1nnnc1NCc1ccc(N(C)C)cc1	none
O=c1cc(-c2ccccc2)oc2cc(O)c(O)c(O)c12	none (no result: JMJD2C inh)
CCOC(=O)N1CCN(c2nc3c(C)cccn3c(=O)c2C=O)CC1	none
CC(C)CN=Cc1c(O)c([N+](=O)[O-])cc2oc3c(c12)CCCC3	SENP1 inh 32
Cc1ccc(NC(=O)CN(C)C(=O)CSc2nnnn2C)cc1	none
COc1ccc(Cl)cc1C(=O)Nc1ccccc1N1CCN(C(=O)C(C)C)CC1	none
CN1CCS/C1=C\C=C1/SC(=S)N(CC(=O)O)C1=O	SENP1 inh 68
COC(=O)C1=NN(C(=O)c2cccc(Br)c2)C(O)(c2ccc(Cl)cc2)C1 (stereo not given)	SENP1 inh 65 (no result: Arrestin-AP2 inh)
COc1cccc2cc(-c3nc(-c4cccs4)cs3)c(=O)oc12	Arrestin-AP2 inh 99
CCCCc1ccc(CC2S/C(=C(\C#N)C(=O)N3CCOCC3)N(c3ccccc3)C2=O)cc1 (stereo not given)	SENP1 inh 34
O=C(Nc1ccc(Nc2ccccc2)cc1)c1ccc(Cl)c([N+](=O)[O-])c1	none
O=[N+]([O-])c1cc2oc3c(c2c(C=NCc2ccccc2)c1O)CCCC3	SENP1 inh 46
Nc1c(Cl)cc2c(c1Oc1ccccc1)C(=O)c1ccccc1C2=O	SENP1 inh 70
O=C(/C=C/c1ccccc1)Nc1ccc(CN2CCOCC2)cc1	none
CC1CCN(S(=O)(=O)c2ccc3[nH]c(=O)[nH]c3c2)CC1	JMJD2C inh 58
CCc1c(C)[nH]c2ccccc2c1=O	none (no result: JMJD2C inh)
CCOC(=O)C1=C(COC(=O)c2cccc(Cl)c2)NC(=O)NC1C (stereo not given)	none
CCN(CC)Cc1cc(O)c(CN(CC)CC)cc1O	SENP1 inh 46
CCc1nnc(NS(=O)(=O)c2ccc(NC(=S)NC(=O)/C=C/c3ccc(C(C)C)cc3)cc2)s1	FAS-TE inh 51
Cc1ccc(S(=O)(=O)ON2C(=O)c3cccc4cccc(c34)C2=O)cc1	none

Bioassay records: PubChem, several laboratories
